Test results from ChEMBL document CHEMBL5244263, “Studies on fragment-based design of allosteric inhibitors of human factor XIa” (Bioorg Med Chem, 2020).
Active and inactive are the calls of the source. The calls are words filed in the database; no cut-off is given here.

Key:
Coagulation factor XI [1] = molecular target: T1, Coagulation factor XI (Homo sapiens, UniProt P03951); test: Binding affinity to active site dansylated human DEGR-FXIa assessed as maximal change in fluorescence intensity by fluorescence based analysis
T1 sequence (P03951 19-387 limits assumed): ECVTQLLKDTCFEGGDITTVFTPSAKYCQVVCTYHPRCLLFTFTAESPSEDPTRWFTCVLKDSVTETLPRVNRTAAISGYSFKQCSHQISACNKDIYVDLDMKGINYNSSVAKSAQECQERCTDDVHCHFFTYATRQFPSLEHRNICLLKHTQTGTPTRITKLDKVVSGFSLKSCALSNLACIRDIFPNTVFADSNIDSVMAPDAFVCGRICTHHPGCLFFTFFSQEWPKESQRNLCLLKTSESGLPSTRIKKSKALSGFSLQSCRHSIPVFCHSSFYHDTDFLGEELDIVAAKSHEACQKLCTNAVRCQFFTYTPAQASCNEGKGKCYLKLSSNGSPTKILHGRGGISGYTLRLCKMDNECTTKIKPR
T1 sequence (P03951 388-625 limits assumed): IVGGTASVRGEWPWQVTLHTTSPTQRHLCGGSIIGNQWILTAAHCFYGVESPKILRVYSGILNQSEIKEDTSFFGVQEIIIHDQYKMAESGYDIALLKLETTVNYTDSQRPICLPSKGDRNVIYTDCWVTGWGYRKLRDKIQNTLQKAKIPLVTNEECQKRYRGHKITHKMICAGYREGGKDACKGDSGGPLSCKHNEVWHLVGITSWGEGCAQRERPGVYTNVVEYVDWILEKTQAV
Method in brief: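 Dansyl fluorescence titration: aliquots of sulfated QAO added to 250 nM hFXIa–DEGR in 50 mM Tris-HCl pH 7.4, 150 mM NaCl, 0.1% PEG8000 at 37 °C. Emission read at 547 nm with excitation at 345 nm. ΔFMAX, Hill coefficient and KD come from nonlinear regression fits, using the Hill equation or a standard hyperbolic equation. Error is ±1 SE.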

Coagulation factor XI [2] = molecular target: T1, Coagulation factor XI; test: Inhibition of human FXIa using S-2366 as chromogenic substrate preincubated with enzyme for 10 mins followed by substrate addition by spectrophotometric analysis
Coagulation factor XI [3] = molecular target: T1, Coagulation factor XI; test: Binding affinity to active site dansylated human DEGR-FXIa assessed as hyperbolic interaction by measuring change in fluorescence intensity by fluorescence based analysis
Method in brief: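 Titration of sulfated QAOs into 250 nM active-site dansylated hFXIa–DEGR in 50 mM Tris-HCl pH 7.4, 150 mM NaCl, 0.1% PEG8000, 37 °C. Emission monitored at 547 nm (excitation 345 nm). ΔFMAX, Hill coefficient n and KD obtained by nonlinear regression, using either the Hill equation or a standard hyperbolic equation. Error ±1 SE.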

Coagulation factor XI [4] = molecular target: T1, Coagulation factor XI; test: Binding affinity to active site dansylated human DEGR-FXIa assessed as change in fluorescence intensity by fluorescence based analysis
Homo sapiens [5] = organism: Homo sapiens; test: Selectivity for inhibition of human FXIa over human FIXa
[6] = Selectivity for inhibition of human FXIa over bovine trypsin
[7] = molecular target: Coagulation factor X (Homo sapiens) (UniProt P00742); test: Inhibition of human FXa using methoxycarbonyl-D-cyclohexylglycyl-Gly-Arg-p-nitroanilide as substrate at >200 uM by chromogenic substrate hydrolysis assay
Coagulation factor X (Homo sapiens), sequence (P00742 41-179 limits assumed): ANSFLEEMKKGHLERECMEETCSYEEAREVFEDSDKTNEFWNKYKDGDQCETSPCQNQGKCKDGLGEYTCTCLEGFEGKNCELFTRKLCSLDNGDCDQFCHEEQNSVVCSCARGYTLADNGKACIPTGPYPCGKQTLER
Coagulation factor X (Homo sapiens), sequence (P00742 235-488 limits assumed): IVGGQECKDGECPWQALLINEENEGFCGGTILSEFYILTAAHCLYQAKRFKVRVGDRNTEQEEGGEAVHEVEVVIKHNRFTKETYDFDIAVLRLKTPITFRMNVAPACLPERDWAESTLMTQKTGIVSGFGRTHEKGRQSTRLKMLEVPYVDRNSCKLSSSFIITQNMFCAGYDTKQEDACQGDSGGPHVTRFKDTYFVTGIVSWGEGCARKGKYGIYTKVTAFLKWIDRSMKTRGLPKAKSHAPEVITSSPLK

Coagulation factor XI [8] = molecular target: T1, Coagulation factor XI; test: (§1) Inhibition of human FXIa using S-2366 as chromogenic substrate preincubated with enzyme for 10 mins followed by substrate addition by spectrophotometric analysis relative to control; design: concentration or dose not given beside the values
Method in brief: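 hFXIa (0.765 nM final) preincubated with inhibitor or reference solution for 10 min at 37 °C in pH 7.4 buffer (50 mM Tris-HCl, 150 mM NaCl, 0.1% PEG8000, 0.02% Tween80). S-2366 (345 μM final) then added, and residual activity read on a microplate reader.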

[9] = molecular target: Prothrombin (Homo sapiens) (UniProt P00734); test: Inhibition of human thrombin at 500 uM by chromogenic substrate hydrolysis assay
Homo sapiens [10] = organism: Homo sapiens; test: Selectivity for inhibition of human FXIa over FVIIa (unknown origin)
[11] = Selectivity for inhibition of human FXIa over bovine alpha-chymotrypsin
[12] = molecular target: Coagulation factor IX (Homo sapiens) (UniProt P00740); test: Inhibition of human FIXa at 500 uM by chromogenic substrate hydrolysis assay
Coagulation factor IX (Homo sapiens), sequence (P00740 47-191 limits assumed): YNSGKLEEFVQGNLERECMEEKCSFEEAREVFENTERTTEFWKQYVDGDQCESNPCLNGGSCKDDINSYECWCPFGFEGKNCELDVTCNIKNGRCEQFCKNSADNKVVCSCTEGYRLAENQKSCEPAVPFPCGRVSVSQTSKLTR
Coagulation factor IX (Homo sapiens), sequence (P00740 227-461 limits assumed): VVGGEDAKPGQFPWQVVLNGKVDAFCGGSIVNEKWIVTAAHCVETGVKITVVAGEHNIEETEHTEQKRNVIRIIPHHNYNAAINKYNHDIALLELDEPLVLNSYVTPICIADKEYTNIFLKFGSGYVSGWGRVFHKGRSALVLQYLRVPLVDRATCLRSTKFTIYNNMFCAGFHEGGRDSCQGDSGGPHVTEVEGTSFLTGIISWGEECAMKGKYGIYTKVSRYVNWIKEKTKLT

[13] = molecular target: Chymotrypsinogen A (Bos taurus) (UniProt P00766); test: Inhibition of bovine alpha-chymotrypsin at 500 uM by chromogenic substrate hydrolysis assay
Bos taurus [14] = organism: Bos taurus; test: Inhibition of bovine trypsin using S-2222 as chromogenic substrate at >200 uM by chromogenic substrate hydrolysis assay
[15] = molecular target: Plasma kallikrein (Homo sapiens) (UniProt P03952); test: Inhibition of Kallikrein in human plasma at 500 uM by chromogenic substrate hydrolysis assay; assay type: cell-free
Plasma kallikrein (Homo sapiens), sequence (P03952 20-390 limits assumed): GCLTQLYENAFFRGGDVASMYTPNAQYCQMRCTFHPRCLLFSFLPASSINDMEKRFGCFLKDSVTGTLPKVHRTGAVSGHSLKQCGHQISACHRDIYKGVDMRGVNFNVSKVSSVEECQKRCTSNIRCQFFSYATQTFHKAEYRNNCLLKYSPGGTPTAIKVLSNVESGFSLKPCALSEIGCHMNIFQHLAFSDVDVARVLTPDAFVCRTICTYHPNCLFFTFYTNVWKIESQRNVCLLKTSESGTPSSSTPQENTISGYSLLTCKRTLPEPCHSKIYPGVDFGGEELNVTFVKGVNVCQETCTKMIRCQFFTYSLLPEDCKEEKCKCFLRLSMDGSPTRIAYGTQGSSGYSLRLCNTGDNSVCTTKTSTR
Plasma kallikrein (Homo sapiens), sequence (P03952 391-638 limits assumed): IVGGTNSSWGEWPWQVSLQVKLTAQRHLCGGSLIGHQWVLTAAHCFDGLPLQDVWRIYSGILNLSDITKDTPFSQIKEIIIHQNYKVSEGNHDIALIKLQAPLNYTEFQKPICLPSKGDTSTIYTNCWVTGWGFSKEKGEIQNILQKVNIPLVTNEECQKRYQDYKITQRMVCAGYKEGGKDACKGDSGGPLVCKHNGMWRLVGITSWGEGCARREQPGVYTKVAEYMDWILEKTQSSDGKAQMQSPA

[16] = molecular target: T2, Coagulation factor VII (Homo sapiens) (UniProt P08709); test: Inhibition of FVIIa (unknown origin) at 500 uM by chromogenic substrate hydrolysis assay
T2 sequence (whole entry): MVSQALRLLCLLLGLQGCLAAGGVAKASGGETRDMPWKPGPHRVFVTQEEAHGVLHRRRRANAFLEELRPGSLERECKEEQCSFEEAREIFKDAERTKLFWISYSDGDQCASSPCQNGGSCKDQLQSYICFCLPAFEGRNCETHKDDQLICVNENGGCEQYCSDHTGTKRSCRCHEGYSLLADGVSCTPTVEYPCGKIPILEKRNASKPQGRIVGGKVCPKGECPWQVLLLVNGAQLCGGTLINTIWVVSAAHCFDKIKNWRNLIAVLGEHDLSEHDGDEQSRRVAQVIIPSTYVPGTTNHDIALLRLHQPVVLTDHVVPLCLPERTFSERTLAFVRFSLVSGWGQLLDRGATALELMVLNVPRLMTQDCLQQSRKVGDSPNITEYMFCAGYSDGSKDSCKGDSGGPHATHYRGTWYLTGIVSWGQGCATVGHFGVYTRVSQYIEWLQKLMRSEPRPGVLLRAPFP

Homo sapiens [17] = organism: Homo sapiens; test: Selectivity for inhibition of human FXIa over human thrombin
Homo sapiens [18] = organism: Homo sapiens; test: Selectivity for inhibition of human FXIa over Kallikrein in human plasma; assay type: cell-free
Homo sapiens [19] = organism: Homo sapiens; test: Selectivity for inhibition of human FXIa over human FXa
Homo sapiens [20] = organism: Homo sapiens; test: as §1, with “FXIa heparin-binding site of A3 domain harboring K252A,K253A,K255A mutant and heparin-binding site of catalytic domain harboring K529A,R530A,R532A,K535A,K539A mutant” for “FXIa”
Method in brief: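 Recombinant hFXIa alanine mutants tested in 50 mM Tris-HCl pH 7.4, 150 mM NaCl, 0.1% PEG8000, 0.02% Tween80. Inhibitor and enzyme incubated 10 min at 37 °C, then S-2366 (345 μM final) added and residual activity read. IC50 and maximal inhibition efficacy (ΔY) obtained by nonlinear dose-response regression.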

[21] = molecular target: Coagulation factor X (Homo sapiens) (UniProt P00742); test: Inhibition of human FXa using methoxycarbonyl-D-cyclohexylglycyl-Gly-Arg-p-nitroanilide as substrate at 500 uM by chromogenic substrate hydrolysis assay
Bos taurus [22] = organism: Bos taurus; test: Inhibition of bovine trypsin using S-2222 as chromogenic substrate at 500 uM by chromogenic substrate hydrolysis assay

With O=c1[nH]c(-c2ccc(OS(=O)(=O)O)cc2)nc2ccccc12 the Activity (Coagulation factor XI [1]) was -34%, the IC50 (Coagulation factor XI [2]) was 375 µM and the Activity (Coagulation factor XI [3]) was “Active”. For the same compound, the Kd (Coagulation factor XI [4]) was 365 µM.
In the case of O=c1c2ccccc2nc(-c2ccc(OS(=O)(=O)O)cc2)n1CCCCCCCCCCCn1c(-c2ccc(OS(=O)(=O)O)cc2)nc2ccccc2c1=O, the Selectivity ratio (Homo sapiens [5]) is reported as greater than 63, the Selectivity ratio [6] is reported as greater than 25 and the inhibition [7] is reported as “Active”. The IC50 (Coagulation factor XI [2]) was 14.5 µM, the inhibition (Coagulation factor XI [8]) was 96% and the inhibition [9] was “inactive”. The Selectivity ratio (Homo sapiens [10]) was greater than 63, the Selectivity ratio [11] was greater than 63 and the inhibition [12] was “inactive”. For the same compound, the inhibition [13] was “inactive”, the inhibition (Bos taurus [14]) was “Active” and the inhibition [15] was “inactive”. The inhibition [16] was “inactive”, the Selectivity ratio (Homo sapiens [17]) was greater than 63 and the Selectivity ratio (Homo sapiens [18]) was greater than 63. The Selectivity ratio (Homo sapiens [19]) was greater than 25.
For O=c1c2ccccc2nc(-c2ccc(OS(=O)(=O)O)cc2)n1CCCCCCCCCn1c(-c2ccc(OS(=O)(=O)O)cc2)nc2ccccc2c1=O, the inhibition (Homo sapiens [20]) was 105%, the inhibition [9] was “inactive” and the inhibition [12] was “inactive”. For the same compound, the inhibition [13] was “inactive”, the inhibition [15] was “inactive” and the inhibition [16] was “inactive”. For the same compound, the inhibition [21] was “inactive” and the inhibition (Bos taurus [22]) was “inactive”.
